Among the data in ChEMBL document CHEMBL4270609, “Purple acid phosphatase inhibitors as leads for osteoporosis chemotherapeutics” (Eur J Med Chem, 2018) are Kic, inhibition and Kiuc values, retold here.

Calls of active or inactive are those of the source. The rule behind the calls is not given here.

Assay [1] addresses T1, Fe(3+)-Zn(2+) purple acid phosphatase (Phaseolus vulgaris) (UniProt P80366).
T1 sequence (whole entry): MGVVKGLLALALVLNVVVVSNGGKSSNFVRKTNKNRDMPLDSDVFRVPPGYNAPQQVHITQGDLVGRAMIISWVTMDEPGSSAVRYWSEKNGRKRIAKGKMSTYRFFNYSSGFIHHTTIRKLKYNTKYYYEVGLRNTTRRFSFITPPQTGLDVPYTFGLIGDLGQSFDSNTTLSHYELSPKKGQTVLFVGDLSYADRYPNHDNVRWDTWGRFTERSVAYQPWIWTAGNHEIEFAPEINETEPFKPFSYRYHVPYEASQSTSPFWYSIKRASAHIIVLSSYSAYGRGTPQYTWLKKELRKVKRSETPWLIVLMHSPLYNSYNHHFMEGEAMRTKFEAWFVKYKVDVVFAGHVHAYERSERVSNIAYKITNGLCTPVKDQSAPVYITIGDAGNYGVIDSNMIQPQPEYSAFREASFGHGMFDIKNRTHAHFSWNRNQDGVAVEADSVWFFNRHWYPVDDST
Description: Competitive inhibition of red kidney bean purple acid phosphatase Fe(3)Fe(2) state assessed as enzyme-inhibitor complex using pNPP as substrate by UV/Vis spectrophotometric method. The essentials:
(§1)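 Pig PAP was from sow uterine fluid and pre-reduced to Fe(III)Fe(II) with 0.77 mM β-mercaptoethanol (10 min, 37 °C); rkbPAP was purified from red kidney beans. Assays ran at 25 °C, pH 4.9 (0.1 M acetate, 25% DMSO) with 12 nM enzyme, pNPP 1–12.5 mM and inhibitor 50–300 μM. p-Nitrophenol was read at 405 nm. Kic and Kiuc came from non-linear fit to the general inhibition equation.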

Assay [2] deals with T2, Tartrate-resistant acid phosphatase type 5 (Sus scrofa) (UniProt P09889).
T2 sequence (whole entry): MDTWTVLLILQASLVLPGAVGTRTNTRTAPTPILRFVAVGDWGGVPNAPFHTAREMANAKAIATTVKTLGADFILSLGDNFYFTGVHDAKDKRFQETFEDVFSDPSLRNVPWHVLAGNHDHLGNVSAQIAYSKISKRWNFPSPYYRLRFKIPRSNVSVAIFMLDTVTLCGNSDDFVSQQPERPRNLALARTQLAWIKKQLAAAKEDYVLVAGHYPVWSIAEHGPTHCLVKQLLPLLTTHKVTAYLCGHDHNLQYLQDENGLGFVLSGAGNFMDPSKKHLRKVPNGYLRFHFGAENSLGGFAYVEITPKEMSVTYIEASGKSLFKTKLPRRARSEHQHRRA
Description: Competitive inhibition of pig purple acid phosphatase Fe(3)Fe(2) state assessed as enzyme-inhibitor complex using pNPP as substrate by UV/Vis spectrophotometric method. In short, it runs like this: as §1

The target in assay [3] is T2, Tartrate-resistant acid phosphatase type 5 (Sus scrofa). Kind of assay: Inhibition of pig purple acid phosphatase Fe(3)Fe(2) state assessed as enzyme-inhibitor complex at 100 uM using pNPP as substrate by UV/Vis spectrophotometric method. The essentials:
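Used 5 mM pNPP substrate and 12 nM enzyme in 0.1 M acetate pH 4.9 with 25% DMSO at 25 °C. p-Nitrophenol formation was followed at 405 nm; result expressed as percentage inhibition.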

For assay [4] the target is unchanged. Kind of assay: Uncompetitive inhibition of pig purple acid phosphatase Fe(3)Fe(2) state assessed as enzyme-substrate-inhibitor complex using pNPP as substrate by UV/Vis spectrophotometric method. The essentials:
as §1

For assay [5], the target named is T1, Fe(3+)-Zn(2+) purple acid phosphatase (Phaseolus vulgaris). Description: Uncompetitive inhibition of red kidney bean purple acid phosphatase Fe(3)Fe(2) state assessed as enzyme-substrate-inhibitor complex using pNPP as substrate by UV/Vis spectrophotometric method. In short, it runs like this:
as §1

On to `O=C(O)c1csc(-c2ccc(Cl)cc2)n1`, for which the results for the Kic in assay [1] and in assay [2] were 530 µM and 49 µM, respectively.
Regarding `COc1ccc(C2N[C@H](C(=O)O)CS2)cc1` (some centres not stated), the inhibition entry in assay [3] is “inactive”.
Regarding `Cc1ccc(-c2nc(C(=O)O)cs2)cc1`, the Kic is 340 µM in assay [1] and 42 µM in assay [2].
Take `O=C(O)[C@@H]1CSC(c2ccccc2)N1` (some centres not stated): in assay [3], the inhibition result was “inactive”.
The same measure, in the same setting: in the case of `O=C(O)[C@@H]1CSC(c2ccccc2O)N1` (some centres not stated) it was “inactive”.
Turning to `Cc1ccc(C2N[C@H](C(=O)O)CS2)cc1` (some centres not stated), in assay [3], the inhibition result was “inactive”.
On to `O=C(O)c1csc(-c2cccc3ccccc23)n1`, for which the Kic in assay [1] came to 185 µM; in assay [2], 33 µM. Further, the Kiuc in assay [4] was found to be 110 µM.
`O=C(O)[C@@H]1CSC(c2c(O)ccc3ccccc23)N1` (some centres not stated): the inhibition result in assay [3] was “inactive”.
Still for that read-out and setting: with `O=C(O)[C@@H]1CSC(c2ccco2)N1` (some centres not stated) the entry was “inactive”; with `O=C(O)[C@@H]1CSC(c2cccc3ccccc23)N1` (some centres not stated), “inactive”.
On to `COc1ccc(-c2nc(C(=O)O)cs2)cc1`, for which the Kic is 400 µM in assay [1] and 120 µM in assay [2]. In addition, in assay [5], the Kiuc came to 770 µM.
Take `O=C(O)[C@@H]1CSC(c2ccc(O)cc2)N1` (some centres not stated): in assay [3], the inhibition result is “inactive”.
`O=C(O)c1csc(-c2ccccc2)n1`: the Kic in assay [2] was determined as 190 µM.
With `O=C(O)c1csc(-c2ccccc2Cl)n1`, the Kic in assay [1] was determined as 920 µM; in assay [2] it was 630 µM. Besides, the Kiuc in assay [4] stood at 350 µM.
